The results in this text go back to ChEMBL document CHEMBL1148512, “Fluorophor-labeled spermidine derivatives as fluorescent markers in optical tumor imaging” (Bioorg Med Chem Lett, 2006).

In data set [1] the test system is MH3924A. Nature of the data set: Cellular uptake in rat MH3924A cells. It counts as ADME, cell-based. In a few lines:
(§1)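 Cultured tumour cells grown on coverslips, incubated with 50 µM dye conjugate for 1, 4 and 24 h, then imaged by confocal laser scanning microscopy. Parallel incubations were run with benzyl viologen, a polyamine uptake inhibitor. B16 cells were also co-cultured with 3T3YMT-MP non-tumour cells, which express yellow fluorescent protein in mitochondria. Unlabelled cells served as reference.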

Data set [2] relates to MH3924A. Nature of the data set: Cytotoxicity against rat MH3924A cells assessed as inhibition of colony formation at 25 uM after 4 hrs. It counts as functional, cell-based. In outline:
(§2)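 Colony forming assay in MH3924A and B16 cells. Cells were exposed to dye for 4 h (1–250 µM tested across dyes) and colonies were scored 8 days later. Colony formation is expressed as percent of untreated controls.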

The test system of data set [3] is B16. Nature of the data set: Cellular uptake in mouse B16 cells. The class given is ADME, cell-based. In a few lines: as §1
Data set [4] concerns B16. The experiment in a line: Cytotoxicity against mouse B16 cells assessed as inhibition of colony formation at 25 uM after 4 hrs. The class given is functional, cell-based. In outline: as §2
Data set [5] is filed under the species Mus musculus. Nature of the data set: Distribution in bladder of MH3924A hepatoma bearing nude Balc C nu/nu mouse by fluorescence imaging. The class given is ADME, organism-based, Urinary bladder. Particulars: in vivo. In a few lines:
(§3)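 Male Balb/c nu/nu nude mice (about 20 g) carrying subcutaneous MH3924A rat hepatoma (3–8 mm diameter). Dye given as an iv bolus via lateral tail vein, 500 lmol/kg; PBS-injected controls. Under ip ketamine/xylazine (1 mL/kg), open surgery with chest or abdominal incision. Cooled CCD imaging at 10 min, 1 h and 4 h, 60 s exposure, about 5 cm distance. Photon counts summed per equal-size region of interest (11.6 mm2) over 1 min.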

The test system of data set [6] is MH3924A. Nature of the data set: Cellular uptake in rat MH3924A cells xenografted in nude Balc C nu/nu mouse by fluorescence imaging. It counts as ADME, cell-based. Particulars: in vivo. In outline: as §3
In data set [7] the test system is B16. The experiment in a line: Increase in fluorescence in mouse B16 cells after 24 hrs relative to control. The class given is functional, cell-based. In outline: (§4)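 Quantitative uptake assay: tumour cells incubated with dye for 24 h. Cell-associated fluorescence is expressed as percent increase over unlabelled tumour cells.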
The subject of data set [8] is MH3924A. Nature of the data set: Increase in fluorescence in rat MH3924A cells after 24 hrs relative to control. It counts as functional, cell-based. In a few lines: as §4
For data set [9], the species on record is Mus musculus. The experiment in a line: Distribution in muscle of MH3924A hepatoma bearing nude Balc C nu/nu mouse by fluorescence imaging. It counts as ADME, organism-based, Muscle tissue. The conditions noted are these: in vivo. In a few lines:
as §3

The species entered for data set [10] is Mus musculus. The experiment in a line: Distribution in lung of MH3924A hepatoma bearing nude Balc C nu/nu mouse by fluorescence imaging. The class given is ADME, organism-based. Particulars: in vivo. In a few lines: as §3

Active and inactive are the calls of the source. The calls are words filed in the database; no cut-off is given here.

On to `Cc1cc2cc3cc(C)c(NC(=O)CC(N)C(=O)NCCCCNCCCN)cc3nc2cc1N` (stereo not drawn) [ASPARTYL(ACRIDINE YELLOW G)SPERMIDINE], for which the Drug uptake result in the data set with MH3924A [1] and in the data set on B16 [3] was “Active” in each case. Besides, the result with MH3924A [2] and in the data set on B16 [4] was Active.

For the compound `NCCCNCCCCNC(=O)C[C@H](NC(=O)c1ccc(-c2c3ccc(=O)cc-3oc3cc(O)ccc23)c(C(=O)O)c1)C(=O)NCC(=O)NCC(N)=O`, the Drug uptake entry in the data set with MH3924A [1] and in the data set with B16 [3] was “Not Active” in each case.

On to `CNc1ccccc1C(=O)NCCCCNCCCN`, for which the Drug uptake entry in the data set on MH3924A [1] was “Active”; in the data set filed under Mus musculus [5], “Active”; with MH3924A [6], “Active”; in the data set on B16 [7], 19%; with MH3924A [8] it was 16%; in the data set listed under Mus musculus [9] it was “Not Active”. Also, the Drug uptake entry in the data set filed under Mus musculus [10] is “Not Active”.
